Compound activity as filed in PubChem.
ANO1 block = TMEM16A chloride channel inhibitors, primary screen, cell-based, HTS. HEK293 TMEM16A/YFP iodide influx fluorescence, ionomycin. normalized B-score (activity score, 25-100; higher = stronger inhibition) at 10 µM. 310,000 compounds, 1.2% hits. AID 588511, 2011;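 active means ratio plate-corrected score three or more library SD toward inhibition, starting fluorescence score within five deviations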;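 further: score derived from kinetic fluorescence span divided by baseline fluorescence per well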
FID counter = compounds displacing fluorescent DNA intercalator, primary screen, artefact control for HCV NS3 helicase inhibitor project, biochemical, FID fluorescence. DNA fluorescent intercalator displacement. inhibition, % at 7.9 µM. 290,000 compounds, 0.17% hits; in the data active means inhibition above about 37%;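 further: 0% = vehicle and 100% = reference compound; higher means more ethidium bromide displaced from hairpin DNA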
UBC13 inh = UBC13 polyubiquitin chain formation inhibitors, primary screen, biochemical, TR-FRET, uHTS; inhibition, % at 20 µM; Ubiquitin-conjugating enzyme E2 N (Homo sapiens), P61088; AID 485273, 2010; 330,000 compounds, 0.47% hits; in the data active means inhibition above about 45%, passing the limit was not always enough
Target sequence (P61088 whole entry, looked up): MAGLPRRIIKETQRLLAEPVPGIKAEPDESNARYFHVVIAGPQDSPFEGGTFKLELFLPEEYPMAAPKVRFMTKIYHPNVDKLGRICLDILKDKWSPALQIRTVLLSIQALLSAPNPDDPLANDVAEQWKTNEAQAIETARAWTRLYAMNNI
ANO1 activ = TMEM16A chloride channel activators or potentiators, primary screen, cell-based, HTS | Anoctamin-1 (Mus musculus), Q8BHY3 | HEK293 TMEM16A/YFP-H148Q/I152L, iodide quench fluorescence; active compounds read low | B-score at 10 µM | 340,000 compounds, 0.3% hits | AID 623877, 2012;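 active means fluorescence-ratio B-score plate-corrected deviation score at least 3 library SD below zero, with starting fluorescence score within 5 deviations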;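 further: channel opened by trigger with iodide after compound preincubation; score built on the fluorescence ratio of max minus min over baseline; more negative score means more quench and so TMEM16A activation or potentiation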
Apaf1 inhib = inhibitors of human Apaf-1 apoptosome, primary screen, biochemical, DEVD-Rh110 fluorescence, uHTS. Apoptotic protease-activating factor 1 (Homo sapiens), O14727. reconstituted apoptosome caspase-3 activity. inhibition, % at 20 µM. 330,000 compounds, 0.71% hits. AID 489030, 2010; active means inhibition of at least 40% at 20 µM;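 further: plate controls were DMSO wells for no effect and DEVD-CHO caspase inhibitor wells for full effect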
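Medium: Hepes buffer, pH 7.5 / System: biochemical Apaf-1 apoptosome reconstitution / Measured by: Rh110 fluorescence, excitation 480 nm, emission 540 nm / Times: compound with Apaf-1, dATP, procaspase-3 30 min, then 50 min reaction, room temperature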
Casp3 counter = CASP3 inhibitor validation, counterassay for project on UBE2N polyubiquitination blockers, biochemical, one dose; Recombinant caspase-3, Caspase-Glo 3/7 luminescence, 60 min; shares compounds with UBC13 inh; inhibition, % at 20 µM; AID 488856, 2010; 1,400 compounds, 4% hits;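 active means mean inhibition across replicates above about 26%, limit read from the data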;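 further: plate controls were DMSO with caspase-3 for no effect and DMSO wells lacking enzyme for full effect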
Target sequence (P42574 whole entry, looked up): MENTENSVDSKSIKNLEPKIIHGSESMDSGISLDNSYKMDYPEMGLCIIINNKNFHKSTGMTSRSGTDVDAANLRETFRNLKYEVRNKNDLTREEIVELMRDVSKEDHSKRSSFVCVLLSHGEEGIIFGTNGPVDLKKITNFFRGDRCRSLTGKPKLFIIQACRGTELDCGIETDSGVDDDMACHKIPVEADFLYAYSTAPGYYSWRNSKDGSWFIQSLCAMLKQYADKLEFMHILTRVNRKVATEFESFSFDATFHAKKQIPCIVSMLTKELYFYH
UBC13 conf = UBC13 polyubiquitination inhibitors, single-point retest, confirmation, biochemical, TR-FRET, single concentration | AID 488859, 2010 | shares compounds with UBC13 inh | 1,400 compounds, 68% hits | inhibition, % at 10 µM; in the data active means inhibition above about 45%
* marks the source's active call; other numbers are inactive results; i = inactive; x = no result given. The list is not random: actives were taken first. Their share in the collection is about 2.4%.

SMILES	ANO1 block	FID counter	UBC13 inh	ANO1 activ	Apaf1 inhib	Casp3 counter	UBC13 conf
CC(=O)Nc1sc2c(c1-c1nc3ccccc3s1)CCN(C(C)C)C2	i	60.4*	59.7*	i	30.2	5.2	18.3
CCCc1nnc(NC(=O)c2nc(S(=O)(=O)Cc3cccc(C)c3)ncc2Cl)s1	i	-60.0	54.4*	i	-5.7	5.3	61.6*
CC1CCCCN1CCNC(=O)c1cc2c(=O)n(C)c3ccccc3c2n1C (configuration not stated)	i	12.3	46.5*	i	15.3	1.8	46.3*
COCCNC(=O)C1CCCN(S(=O)(=O)c2c(C)noc2/C=C/c2cccs2)C1 (configuration not stated)	i	-19.6	18.5	i	-21.6	x	x
COc1ccc(S(=O)(=O)NCC(=O)NCCc2ccc(OC)c(OC)c2)cc1	i	x	7.1	i	-2.7	x	x
CCOC(=O)c1c2c(n(Cc3ccccc3)c1C)C(=O)C(=O)c1ccccc1-2	x	x	x	i	x	x	x
Cc1cccc2c1c(N=NC(N)=S)c(O)n2C1OC(CO)C(O)C(O)C1O (configuration not stated)	i	-4.2	67.3*	i	-18.0	4.8	96.9*
Cc1ccc(C(C(=O)NCC2CCCO2)N(C(=O)c2snc(C(N)=O)c2N)c2ccc3c(c2)OCCO3)cc1 (configuration not stated)	i	-43.2	56.0*	i	25.8	0.6	79.2*
CN(C)S(=O)(=O)c1cccc(COc2ncnc3c(Cl)cc(Cl)cc23)c1	i	-23.7	63.7*	-9.47*	3.0	5.9	76.4*
COc1ccccc1NC(=O)CN1CCC(n2c(C)nc3cc(F)ccc32)CC1	i	-26.1	103.6*	i	13.6	2.0	111.7*
c1ccc(CCCNc2ncnc3nc[nH]c23)cc1	i	2.9	7.4	i	0.1	x	x
Cc1ccc(S(=O)(=O)N2CCN(C(=O)Cn3cnc4c3c(=O)n(C)c(=O)n4C)CC2)cc1C	x	x	0.6	i	-1.7	x	x
CC(C)c1ccc(OCC(=O)NNC(=S)NC(=O)C2CC2)cc1	i	-27.0	61.8*	i	6.5	-1.4	98.6*
COCCn1c(-c2ccc(OC)cc2)cnc1SCC(=O)Nc1cccc2ccccc12	i	-24.4	-6.3	i	23.2	x	x
COc1cc(C(CCN2CCCC(C)C2)c2c(OC)cc(OC)c3c2OC(=O)CC3c2ccc(N(C)C)cc2)cc(OC)c1OC (configuration not stated)	i	x	45.1*	i	25.7	-0.8	24.0
O=C(COc1ccc(Cc2ccccc2)cc1)c1ccc(F)cc1	i	-13.1	45.1*	i	15.8	48.6*	8.0
COc1cccc2[nH]c(C(=O)NN)c(N)c12	i	-0.7	-6.1	i	-0.6	x	x
C=CCC[C@H](Cc1ccc(F)cc1)C(=O)OC[C@@H](Cc1c[nH]c2ccccc12)NC(=O)[C@@H](CC=C)CC(=O)NCCO	x	x	33.6	i	26.3	x	x
COc1cccc2c1NC(C(=O)O)C1CC=CC21 (configuration not stated)	i	-18.7	45.2*	i	20.0	2.8	47.4*
Cc1ccc(C)c(SCC(=O)Nc2cc(C)nn2-c2ccc(F)cc2)c1	x	-12.9	x	x	x	x	x
CCCn1nnc(NC(=S)NC(=O)/C=C/c2ccco2)n1	i	-14.6	-13.3	i	3.1	x	x
c1ccc(-c2nc(-c3ccncc3)no2)cc1	i	-3.1	-2.5	i	8.4	x	x
COC(=O)C[C@H]1c2cc(C(F)(F)F)ccc2S(=O)(=O)N1c1ccc(N(C)C)cc1	i	x	-1.0	i	1.3	x	x
CCOC(=O)N1CCN(C(=O)C(=O)Nc2sc3c(c2C(N)=O)CC(C)(C)OC3)CC1	i	-47.0	63.1*	i	-5.4	-2.0	90.1*
Cc1ccc(S(=O)(=O)Nc2nc3ccccc3nc2N2CCOCC2)cc1	x	x	17.3	i	-4.3	x	x
